Measured values as given in the EternaBench riboswitch data.

Tested on: MS2 coat protein
Test: apparent Kd, MS2 coat protein; higher = weaker binding; RNA-MaP array; FMN 200 µM where present
Summary of the method: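 In 100 mM Tris-HCl pH 7.5, 80 mM KCl, 4 mM MgCl2, BSA, DTT, yeast tRNA and Tween-20, SNAP-549-labelled MS2 coat protein was titrated from 0.7 or 1.5 nM, doubling to 3 µM, over designs transcribed by stalled E. coli RNA polymerase on Illumina sequencing-chip clusters. This was done first without ligand, then with ligand held constant. After green signal was normalised to red-channel RNA signal and control-cluster median Fmax, the apparent Kd was taken as the median of filtered per-cluster binding-curve fits.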

[1] = designed as: OFF switch for flavin mononucleotide, no ligand
[2] = ligand present: flavin mononucleotide, designed as: OFF switch for flavin mononucleotide
[3] = designed as: ON switch for flavin mononucleotide, no ligand
[4] = ligand present: flavin mononucleotide, designed as: ON switch for flavin mononucleotide

Row | Sequence | apparent Kd [1] [nM] | apparent Kd [2] [nM] | apparent Kd [3] [nM] | apparent Kd [4] [nM]
1 | GUAGAGUCAGGAUAUACGAGAUCGAAAGAUCGGCGAUCCAUACAUGAGGAUCACCCAUGUAGAAGGGACUCUAC | 15.6 | 148 | – | –
2 | GUAGAGUCAGGAUAUACGAGAUCGAAAGAUCGUCGAUCCUUACAUGAGGAUCACCCAUGUAGAAGGGACUCUAC | 22.7 | 238 | – | –
3 | GUAGCAUAAUCAGGAUAUUCAGCGAAUAGAUUGACAUGAGGAUCACCCAUGUGGCGAAAGCCUCGGGAGAAGGGAUAAUGCUAC | – | – | 399 | 76.8
4 | GUAGCAUACCGAGGAUAUUCAGGGCGUGGAUAUACAUGAGGAUCACCCAUGUGGCGAAAGCCUAGGGAGAAGGCGGAAUGCUAC | – | – | 23.6 | 17
5 | GUAGCAUACCGAGGAUAUUCAGGGCUUAUAUAAACAUGAGGAUCACCCAUGUGGCGAAAGCCUAGGGAGAAGGCGGAAUGCUAC | – | – | 14.9 | 13.1
6 | GUAGCAUACCGAGGAUAUUCAUAUAGGAAACAAACAUGAGGAUCACCCAUGUGGCGAAAGCCUUGGGAGAAGGCGGAAUGCUAC | – | – | 115 | 21.1
7 | GUAGCAUACCGAGGAUAUUCAUAUAGGAAACUAACAUGAGGAUCACCCAUGUGGCGAAAGCCUUGGGAGAAGGCGGAAUGCUAC | – | – | 408 | 29.2
8 | GUAGCAUACCGAGGAUAUUCCGGGCAUAAAUAAACAUGAGGAUCACCCAUGUGGCGAAAGCCUAGGGAGAAGGCGGAAUGCUAC | – | – | 15.2 | 13.6
9 | GUAGCAUACGGAGGAUAUUCAUAUAAUAAAUAAACAUGAGGAUCACCCAUGUGGCGAAAGCCUUGGGAGAAGGCCGAAUGCUAC | – | – | 805 | 39.8
10 | GUAGCAUGCAGGCAGGAUAUUCAUAUUAAAACAUGAGGAUCACCCAUGUAGGCCGAAAGGCCUUGGGAGAAGGGCCACAUGCUAC | – | – | 786 | 52.6
11 | GUAGCUAUCGCAGGAUAUCCUCAGGCGAAAGCCACAUGAGGAUCACCCAUGUAUAUAAAGAAUAUGGAGAAGGGCGAUAGCUAC | – | – | 1670 | 185
12 | GUAGCUAUCGGAGGAUAUUCAAUAUACAUGAGGAUCACCCAUGUUAAAGUGGGAGAAGGCCGAUAGCUACAAGAGCGAAAGCUC | – | – | 13.6 | 6
13 | GUAGCUAUCGGAGGAUAUUCAUACCGGAAACGGACAUGAGGAUCACCCAUGUAGCGAAAGCCUUGGGAGAAGGCCGAUAGCUAC | – | – | 919 | 103
14 | GUAGCUAUCGGAGGAUAUUCAUACCGGAAACGGACAUGAGGAUCACCCAUGUGGCGAAAGCCGUGGGAGAAGGCCGAUAGCUAC | – | – | 875 | 43
15 | GUAGCUAUCGGAGGAUAUUCAUACUGGAAACGGACAUGAGGAUCACCCAUGUGGCGAAAGCCUUGGGAGAAGGUCGAUAGCUAC | – | – | 177 | 10.1
16 | GUAGCUAUUAAAGGAUAUUCAUACCGGAGACGGACAUGAGGAUCACCCAUGUGGCGAAAGCCUUGGGAGAAGGUUAUUAGCUAC | – | – | 452 | 17.7
17 | GUAGUGCUCAUAGGAUAUCGGGAGCAACGUAGACAGGUUGCACAUGAGGAUCACCCAUGUAAAGUCGAGAAGGGUGAUCACGCC | – | – | 599 | 177
18 | GUAGUGUAGUGAGGAUAUACGAGAUCGAUAGAUCGGCGAUCCAUUAAUACAUGAGGAUCACCCAUGUAGAAGGCACUUCACUAC | 6.01 | 70.7 | – | –
19 | GUAGUUGUGUGGUUGAGGAUAGGGCAGGAUAUACAUGAGGAUCACCCAUGUGAAGCGGGAAGGAGGUAGAAGGGCCAACGUCAU | 13.7 | 10.9 | – | –
20 | GUAUAUAUUACAUGAGGAUCACCCAUGUCAGAACGGGUAAUCAGAAGGUAUUAUUAGAGAAAGGGUAAGGAUAUGAUUAUAUAC | – | – | 577 | 321
21 | GUAUAUCACUCAGGAUAUCUGUAAUUUAUUGAAACAUGAGGAUCACCCAUGUUCAUAAAUUUAUAGGAGAAGGGAGAGAUAUAC | – | – | 4.39 | 4.58
22 | GUAUCGUGAGGAUAUCAUGAUUGACUUUUAUUUUGUCAGCGUGAGAAGGCACAUGAGGAUCACCCAUGUGAUUA | 22.6 | 50.5 | – | –
23 | GUCAAAACCAUACUGGUCGACGGUCAGGAUAUACAUGAGGAUCACCCAUGUGCUAUUGAUACUAUGUAGAAGGGACCCACCGCA | 16.2 | 30 | – | –
24 | GUCACGAAUGUAGGAUAUCGAGUGGAAUACACUCGAGAAGGACAUGAGGAUCACCCAUGUACUAUGAAAGAUAAUAAACGUGAC | 14.9 | 19.5 | – | –
25 | GUCACUAGAGGAUAUACAAUGGUAUAUGAUCCUAGAGACAUACAUGAGGAUCACCCAUGUAGAAGGCUAGUAAU | 81.7 | 46.6 | – | –
26 | GUCAGCAAAUAAGGAUAUACAACACUGCUUCGGCAGUGUAUUAAGAUCACAUGAGGAUCACCCAUGUAGAAGGUAUAAGCUGAU | 6.98 | 24.5 | – | –
27 | GUCAGCUCGUGAGGAUAUACAACACUGCUUCGGCAGAGUAUUAAGAUCACAUGAGGAUCACCCAUGUAGAAGGCACGAGCUGAU | 10.3 | 117 | – | –

Row | Sequence | apparent Kd [1] [nM] | apparent Kd [2] [nM] | apparent Kd [3] [nM] | apparent Kd [4] [nM]
28 | GUCAGCUCGUGAGGAUAUACAACACUGCUUCGGCAGUGUAUUAAAAUAACAUGAGGAUCACCCAUGUAGAAGGCACGAGCUGAU | 5.14 | 6.62 | – | –
29 | GUCAGCUCGUGAGGAUAUACAACACUGCUUCGGCAGUGUAUUAAGAUCACAUGAGGAUCACCCAUGUAGAAGGCACAAGCUGAU | 15.9 | 271 | – | –
30 | GUCAGCUCGUGAGGAUAUACAACACUGCUUCGGCAGUGUAUUAAGAUCACAUGAGGAUCACCCAUGUAGAAGGCACGAGCCGAU | 14.3 | 271 | – | –
31 | GUCAGCUCGUGAGGAUAUACAACACUGCUUCGGCAGUGUAUUAAGAUCACAUGAGGAUCACCCAUGUAGAAGGCACGAGCUCAU | 15.2 | 246 | – | –
32 | GUCAGCUCGUGAGGAUAUACAACACUGCUUCGGCAGUGUAUUAAGAUUACAUGAGGAUCACCCAUGUAGAAGGCACGAGCUGAU | 5.01 | 6.95 | – | –
33 | GUCAGCUCGUGAGGAUAUACAACACUGCUUCGGCAGUGUCUUAAGAUCACAUGAGGAUCACCCAUGUAGAAGGCACGAGCUGAU | 8.98 | 168 | – | –
34 | GUCAGCUCGUGAGGAUAUACAUCACUGCUUCGGCAGUGUAUUAACAUCACAUGAGGAUCACCCAUGUAGAAGGCACGAGCUGAU | 16 | 22.7 | – | –
35 | GUCAGCUCGUGAGGAUAUACAUGAUAGAUCGAUUAAUUAAUUAAUUUAACAUGAGGAUCACCCAUGUAGAAGGCACGAGCUGAC | 51.7 | 46.7 | – | –
36 | GUCAGCUCGUGAGGAUAUACAUGAUAGAUCGAUUAAUUAAUUAAUUUAACAUGAGGAUCACCCAUGUAGAAGGUACGAGCUGAC | 52 | 66.3 | – | –
37 | GUCAGCUCGUGAGGAUAUACAUGUGCUGGAAACAGCACUAAUUAAAUCACAUGAGGAUCACCCAUGUAGAAGGCACGAGCUGAU | 16.4 | 23.6 | – | –
38 | GUCAGCUCGUGAGGAUAUACAUGUGCUGGAGACAGCACUAAUAGAAUCACAUGAGGAUCACCCAUGUAGAAGGCACGAGCUGAU | 17 | 41.2 | – | –
39 | GUCAGCUCGUGAGGAUAUACAUGUGCUGGAGACAGCACUAUUAAAUUCACAUGAGGAUCACCCAUGUAGAAGGCACGAGCUGAU | 15.2 | 18.6 | – | –
40 | GUCAGCUCGUGAGGAUAUACAUGUGCUGGAGACAGCAUUAUAUUUUUCACAUGAGGAUCACCCAUGUAGAAGGCACGAGCUGAU | 16.5 | 27.4 | – | –
41 | GUCAGCUCGUGAGGAUAUACAUGUGCUGGAUACAGCACUAAAGAUUUCACAUGAGGAUCACCCAUGUAGAAGGCACGAGCUGAU | 16.9 | 38 | – | –
42 | GUCAGCUCGUGAGGAUAUACAUGUGCUGGAUACAGCAUUAAAUUUUUCACAUGAGGAUCACCCAUGUAGAAGGCACGAGCUGAU | 19.2 | 49.6 | – | –
43 | GUCAGCUCGUGAGGAUAUCCAACACUGCUUCGGCAGUGUAUUAAGAUCACAUGAGGAUCACCCAUGUAGAAGGCACGAGCUGAU | 6.48 | 7.55 | – | –
44 | GUCAGUGUGGUAGGAUAUCGAAACGGUCAGUUACGAGAAGGGCUACAUGAGGAUCACCCAUGUAUCCAGGAUCGGCUUACAGUA | 6.16 | 6.27 | – | –
45 | GUCAUACAUGAGGAUCACCCAUGUAAGGAUAUGCUAGCGGUCGGAAGACUGACUGCUAGCAGAAGGUACAUGAU | 67.1 | 92.5 | – | –
46 | GUCAUACAUGAGGAUCACCCAUGUAAGGAUAUGCUAGCGGUCGGCUGACUGACUGCUAGCAGAAGGUACAUGAU | 64.1 | 90 | – | –
47 | GUCAUUUAUGUAGGAUAUGCGAGGCGAGCCUGAGCAGAAGGACAUGAGGAUCACCCAUGUAUUGCGGUUUAUGUUCAGAUCGCU | 16.3 | 19 | – | –
48 | GUCCGCUCGUGAGGAUAUACAACACUGCUUCGGCAGUGUAUUAAGAUCACAUGAGGAUCACCCAUGUAGAAGGCACGAGCUGAU | 13.7 | 289 | – | –
49 | GUCCUACAUGAGGAUCACCCAUGUAAGGAUAUGCUAGCGGUCGGAUGACUGACUGCUAGCAGAAGGUACAUGAU | 15.2 | 24.9 | – | –
50 | GUCCUACAUGAGGAUCACCCAUGUGAGGAUAUGGAUUCGCUGGCCGUAGCCAGUGGAUCCAGAAGGCGCAUGAU | 26.9 | 82.8 | – | –
51 | GUCCUCAAGACAGGAUAUCCAUACAACGCGCUAGGAGAAGGGUCUACAUGAGGAUCACCCAUGUGAUUCUGAGAAUUUGGUGGG | 313 | 148 | – | –
52 | GUCCUCAGCGAGGAUAUCGGGCGGGUUUUUGUUUGAGAAGGCGUGACAUGAGGAUCACCCAUGUGGCGCGUGGG | 51.2 | 82.3 | – | –
53 | GUCGAGUGAGGAUAUGGUGAGUAGUGCCAGAGCGCUGCUCACCAGAAGGCACAUGAGGAUCACCCAUGUAUAGC | 16.8 | 29.9 | – | –
54 | GUCGGAAACGACAAAAGUAGCAUAGGAGAAGGCAUGUCAAAGACAUGAGGAUCACCCAUGUAGCAUGAGGAUAUCCUAUGCUAC | – | – | 5.24 | 4.97
